Experimental data as given in ChEMBL document CHEMBL1126922, “Synthesis of 2,4-disubstituted thiazoles and selenazoles as potential antitumor and antifilarial agents: 1. Methyl 4-(isothiocyanatomethyl)thiazole-2-carbamates, -selenazole-2- carbamates, and related derivatives” (J Med Chem, 1993).

Tests used:
L1210 [1] = assay: Effect on protein synthesis in L1210 measured by inhibition of incorporation of [3H]leucine into acid insoluble material after 0 hours expressed as percent of control; format: functional, Mus musculus; design: scale not given: the % may be the effect or the level left
In short: (§1)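 100 μM compound and L-[3,4,5-3H]leucine (143 Ci/mmol, 1 μCi/mL) were added together to L1210 cells ((1-1.5) × 10^5 cells/mL) for a 1 h pulse, started at 0 h or 6 h after compound. Duplicate samples were chilled in ice-cold Puck's Saline G, washed, and precipitated with BSA plus 8% perchloric acid on ice for 30 min. The pellet was hydrolysed in 1 N NaOH at 37 °C and counted; results are % of control.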

L1210 [2] = assay: Effect on DNA synthesis in L1210 measured by inhibition of incorporation of [3H]dThd into acid insoluble material after 0 hours expressed as percent of control; format: functional, Mus musculus; design: scale not given: the % may be the effect or the level left
In short: (§2)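 L1210 cells given 100 μM compound together with [methyl-3H]dThd (20 Ci/mmol, 1 μCi/mL) or [5-3H]Urd (28.5 Ci/mmol, 1 μCi/mL). Label pulse lasted 1 h, started either at compound addition (0 h) or 6 h later. 3H in the acid-insoluble fraction was counted by liquid scintillation. Values are % of control, mean of two determinations in separate experiments, with range.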

L1210 [3] = assay: In vitro inhibitory concentration of compound against leukemia L1210 cells; format: functional, cell-based; conditions: Mus musculus
In short: (§3)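 L1210 murine leukemia cells kept in static suspension culture at 38 °C in Fischer's medium with 10% heat-inactivated horse serum. Growth measured over 3 days with the compound present continuously at various concentrations. Growth rate = control doubling time / treated doubling time, using the final rate if growth slowed. IC50 = concentration that cuts growth rate to 50% of control.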

L1210 [4] = assay: Effect on DNA synthesis in L1210 measured by inhibition of incorporation of [3H]dThd into acid insoluble material after 6 hours expressed as percent of control; format: functional, Mus musculus; design: scale not given: the % may be the effect or the level left; in short: as §2
L1210 [5] = assay: Effect on RNA synthesis in L1210 measured by inhibition of incorporation of [3H]uridine into acid insoluble material after 0 hours expressed as percent of control; format: functional, Mus musculus; design: scale not given: the % may be the effect or the level left; in short: as §2
L1210 [6] = assay: Growth rate measured as ratio of population doubling time of control cells to that of treated L1210 cells at 100 uM; format: functional, Mus musculus
In short: (§4)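 L1210 cells were grown in static suspension at 38 °C in Fischer's medium with 10% heat-inactivated horse serum, with test compound present continuously for 3 days. Growth rate is the treated/control slope of semilog cell number versus time, calculated as control doubling time ÷ treated doubling time. If growth slowed during the run, the final rate at day 3 was used.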

L1210 [7] = assay: Effect on RNA synthesis in L1210 measured by inhibition of incorporation of [3H]uridine into acid insoluble material after 6 hours expressed as percent of control; format: functional, Mus musculus; design: scale not given: the % may be the effect or the level left; in short: as §2
L1210 [8] = assay: Effect on protein synthesis in L1210 measured by inhibition of incorporation of [3H]leucine into acid insoluble material after 6 hours expressed as percent of control; format: functional, Mus musculus; design: scale not given: the % may be the effect or the level left; in short: as §1
L1210 [9] = assay: In vitro inhibitory concentration of compound against leukemia L1210 cells; No significant inhibition; format: functional, cell-based, Mus musculus; in short: as §3
L1210 [10] = assay: Growth rate in leukemia L1210 cells at 100 uM; format: functional, Mus musculus; in short: as §4
L1210 [11] = assay: Growth rate measured as ratio of population doubling time of control cells to that of treated L1210 cells at 10 uM

Work on COC(=O)Nc1nc(CN=C=S)cs1 yielded an Effect (L1210 [1]) of 58%, an Effect (L1210 [2]) of 88% and an IC50 (L1210 [3]) of 3.2 µM. The Effect (L1210 [4]) was 56%, the Effect (L1210 [5]) was 74% and the GR (L1210 [6]) was 0%. For the same molecule, the Effect (L1210 [7]) was 67% and the Effect (L1210 [8]) was 48%.

For COC(=O)Nc1nc(CCN=C=S)cs1, the IC50 (L1210 [3]) was 26 µM and the GR (L1210 [6]) was 0%.

Work on CCOC(=O)Cc1csc(NC(=O)OC)n1 yielded a GR (L1210 [6]) of 104%.

COC(=O)Nc1nc(CCCl)cs1 showed a GR (L1210 [6]) of 92%.

With COC(=O)Nc1nc(CCl)cs1 the GR (L1210 [6]) was 96% and the IC50 (L1210 [9]) was “Not Active”.

Molecule COC(=O)Nc1nc(CCl)c[se]1 has a GR (L1210 [6]) of 103%.

COC(=O)Nc1nc(CN=C=[Se])cs1 gave an IC50 (L1210 [3]) of 7.6 µM and a GR (L1210 [6]) of 0%.

For COC(=O)Nc1nc(CCO)cs1, the GR control (L1210 [10]) was 102%.

In the case of COC(=O)Nc1nc(CN=C=S)c[se]1, the IC50 (L1210 [3]) is reported as 22 µM and the GR (L1210 [6]) is reported as 31%.

Work on COC(=O)Nc1nc(CCI)cs1 yielded a GR (L1210 [11]) of 92%.
